Published values of several laboratories.
Each line is one published result; the experiments were not run side by side.
Organism: Plasmodium falciparum
Read-out: parasite growth
Method: SYBR Green

O=C1C(O)=C([C@H]2CC[C@H](c3ccc(Cl)cc3)CC2)C(=O)c2ccccc21 — EC50 (72 h): 0.86 nM
Cn1cc2c3c1C(=O)C(NCCc1ccc(O)cc1)=CC3=NCC2 — IC50 (W2; blood stage): 5010 nM
COCC(=O)N1CCC[C@H](C(=O)NCc2nc(-c3ccc(C)cc3)cs2)C1 — EC50 (DD2; 72 h, blood stage): 15 nM
O=C1c2[nH]cc3c2C(=NCC3)c2c(-c3ccc(O)cc3)c[nH]c21 — IC50 (W2; blood stage): 4540 nM
CCOCC(=O)N1CCC[C@H](C(=O)NCc2nc(-c3ccc(C)nc3)cs2)C1 — EC50 (DD2; 72 h, blood stage): 5 nM
O=C(/C=C/c1cn(Cc2cn(-c3ccnc4cc(Cl)ccc34)nn2)c2ccccc12)c1cccs1 — inhibition (3D7; 5 µM, blood stage): 32.1%
COCC(=O)N1CCCC(C(=O)NCc2nc(-c3ccccc3)cs2)C1 (racemic) — EC50 (DD2; 72 h, blood stage): 140 to 190 nM
NC1=CC2=NCCc3c[nH]c(c32)C1=O — IC50 (W2; blood stage): 294 nM
COc1ccccc1C(=O)/C=C/c1cn(Cc2cn(-c3ccnc4cc(Cl)ccc34)nn2)c2ccccc12 — inhibition (3D7; 5 µM, blood stage): 56.8%
CCOC(=O)C1=C(C)NC2=C(C(=O)CC(c3ccc(Cl)c(OC)c3)C2)C1c1ccccc1Cl (stereo not shown) — EC50 (3D7; blood stage): ~20 nM
O=C(/C=C/c1cn(Cc2cn(-c3ccnc4cc(Cl)ccc34)nn2)c2ccccc12)c1ccc(Br)cc1 — inhibition (3D7; 5 µM, blood stage): 12.9%
COC(CNC1=CC2=NCCc3c[nH]c(c32)C1=O)c1c[nH]c2ccccc12 (stereo not shown) — IC50 (W2; blood stage): 1120 nM
CCN(CC)CCCC(C)Nc1ccnc2cc(Cl)ccc12 (stereo not shown) — IC50 (3D7; 96 h, blood stage): 4.8 nM
O=C(/C=C/c1cn(Cc2cn(-c3ccnc4cc(Cl)ccc34)nn2)c2ccccc12)c1ccccc1Br — inhibition (3D7; 5 µM, blood stage): -1.58%
Cc1cc(Nc2ccc(S(F)(F)(F)(F)F)cc2)n2nc(C(C)(F)F)nc2n1 — EC50 (72 h): 5.7 nM
O=C1C(NCCc2ccc(O)cc2)=CC2=NCCc3c[nH]c1c32 — IC50 (W2; blood stage): 476 nM
O=C(/C=C/c1cn(Cc2cn(-c3ccnc4cc(Cl)ccc34)nn2)c2ccccc12)c1ccccc1[N+](=O)[O-] — inhibition (3D7; 10 µM, blood stage): 26.1%
O=C1C(NCCc2c[nH]c3ccccc23)=CC2=NCCc3c[nH]c1c32 — IC50 (DD2; blood stage): 598 nM
O=C(/C=C/c1cn(Cc2cn(-c3ccnc4cc(Cl)ccc34)nn2)c2ccccc12)c1ccccc1 — inhibition (3D7; 5 µM, blood stage): -3.08%
